The text below walks through data of ChEMBL document CHEMBL1126072, “Hydantoin bioisosteres. In vivo active spiro hydroxy acetic acid aldose reductase inhibitors” (J Med Chem, 1992).

Assay [1] concerns Rattus norvegicus. Kind of assay: Effective dose was tested against the inhibition of sorbitol accumulation in sciatic nerves from streptozotocin-diabetic rats dosed at 3*25 mg/kg over 27h. Conditions: Sciatic nerve. In kind it is functional.
Assay [2] concerns the target Aldo-keto reductase family 1 member B1 (Homo sapiens, UniProt P15121). Kind of assay: Inhibitory activity against human placental aldose reductase.
Assay [3] has as its system Rattus norvegicus. Kind of assay: Inhibition of sorbitol accumulation in sciatic nerves from streptozotocin-diabetic rats dosed at 3*25 mg/kg over 27h. In kind it is functional, Sciatic nerve.
The test system of assay [4] is Rattus norvegicus. Kind of assay: Inhibition of sorbitol accumulation in sciatic nerves from streptozotocin-diabetic rats dosed at 3*10 mg/kg over 27h. In kind it is functional, Sciatic nerve. In a few lines:
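Male Sprague-Dawley rats (180–220 g, 42–54 days) made diabetic with streptozotocin 85 mg/kg at 0 h. Oral gavage at 4, 7 and 24 h, dose quoted per time point. Sciatic nerve sorbitol measured with sorbitol dehydrogenase/NAD in pH 9.4 glycine. Mean (±SEM) percent inhibition against untreated diabetic controls, Student's t test on absolute sorbitol.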

Turning to `C[C@@H]1C[C@@](O)(CC(=O)O)c2cc([N+](=O)[O-])ccc2O1`, the ED50 (as a rule, the dose at which the effect has come halfway, by size or by number of responders) in assay [1] turned out to be 12 mg/kg. In addition, half-maximal inhibition in assay [2] (IC50) was put at 80 nM. Also, the Inhibition – broadly, the relative decrease from the control value, in per cent – in assay [3] was found to be 74%.

In assay [1], `Cc1cc(Cl)cc2c1O[C@H](C)C[C@@]2(O)CC(=O)O` registered a 50% effective dose (ED50) of 49 mg/kg. Also, the IC50 (as a rule, the concentration needed to halve the response being measured) in assay [2] was 1180 nM. In addition, the Inhibition in assay [3] is 28%.

In turn, `C[C@@H]1C[C@@](O)(CC(=O)O)c2cc(Cl)cc(Cl)c2O1` returned an ED50 in assay [1] of 26.6 mg/kg. The compound also had an IC50 in assay [2] of 1000 nM. In assay [3], the Inhibition is on record as 48%.

As for `C[C@@H]1C[C@@](O)(CC(=O)O)c2cc(C#N)c(F)cc2O1`, in assay [4], the Inhibition worked out at 15%. In assay [1], this compound gave an ED50 of 29.2 mg/kg. Further, 130 nM corresponded to half-maximal inhibition in assay [2] (IC50).

In assay [1], `C[C@@H]1C[C@@](O)(CC(=O)O)c2cc([N+](=O)[O-])c(Cl)cc2O1` gave an ED50 of 14.9 mg/kg. Also, the midpoint of inhibition in assay [2], the IC50, lay at 110 nM. Also, the Inhibition in assay [3] was 67%.

On to `C[C@@H]1C[C@@](O)(CC(=O)O)c2cc([N+](=O)[O-])c(F)cc2O1`, for which, in assay [4], the Inhibition was found to be 5%. In assay [2], inhibition was half-maximal at 70 nM (IC50).

Compound `O=C(O)C[C@]1(O)C[C@@H](CCc2ccccc2)Oc2ccc(F)cc21` showed an IC50 in assay [2] of 1140 nM. The Inhibition in assay [3] amounted to 5%.

In assay [2], `C[C@@H]1COc2ccc(F)cc2[C@]1(O)CC(=O)O` registered an IC50 of 11000 nM.

Turning to `C[C@@H]1[C@@H](C)Oc2ccc(F)cc2[C@]1(O)CC(=O)O`, the half-maximal inhibitory concentration (IC50) in assay [2] was 29400 nM.

In assay [1], `CCC[C@@H]1C[C@@](O)(CC(=O)O)c2cc(F)ccc2O1` came in with an ED50 of 70.8 mg/kg. Besides, the IC50 in assay [2] came out at 970 nM. The Inhibition in assay [3] is reported as 16%.

Consider `C[C@@H]1C[C@@](O)(CC(=O)O)c2c(ccc(Cl)c2[N+](=O)[O-])O1`, for which, in assay [2], 95500 nM corresponded to half-maximal inhibition (IC50).

In assay [2], `C1CCC(NC2CCCCC2)CC1.O=C(O)C[C@]1(O)C[C@@H](C(=O)c2ccccc2)Oc2ccc(F)cc21` returned an IC50 of 1390 nM. In addition, in assay [3], the Inhibition came out at 1%.

In assay [2], `CC1(C)C[C@@](O)(CC(=O)O)c2cc(Cl)c(Cl)cc2O1` came in with an IC50 of 1860 nM. In addition, the Inhibition in assay [3] turned out to be 6%.

For `C[C@@H]1C[C@@](O)(CC(=O)O)c2ccc(C(=O)O)cc2O1`, the ED50 in assay [1] was 26.6 mg/kg. Further, in assay [2], half-maximal inhibition (IC50) was put at 70 nM. For the same compound, the Inhibition in assay [3] worked out at 48%.

In turn, `C[C@@H]1C[C@@](O)(CC(=O)O)c2c(Cl)cccc2O1` yielded an IC50 in assay [2] of 43500 nM.

As to `C[C@@H]1C[C@@](O)(CC(=O)O)c2cc(Cl)ccc2O1`, in assay [1], the ED50 was 14.9 mg/kg. Moreover, in assay [2], the concentration for half-maximal inhibition (IC50) worked out at 820 nM. The Inhibition in assay [3] worked out at 67%.

For the compound `CC(C)(C)[C@@H]1C[C@@](O)(CC(=O)O)c2cc(F)ccc2O1`, in assay [1], the ED50 turned out to be 47.6 mg/kg. The compound further displayed an IC50 in assay [2] of 360 nM. The Inhibition in assay [3] worked out at 29%.

For `CC(C)[C@@H]1C[C@@](O)(CC(=O)O)c2cc(F)ccc2O1`, in assay [2], half-maximal inhibition (IC50) required 570 nM. Besides, the Inhibition in assay [3] was -7%.

In the case of `C[C@@H]1C[C@@](O)(CC(=O)O)c2cc(Br)ccc2O1`, the ED50 in assay [1] was 60.8 mg/kg. Also, in assay [2], the IC50 turned out to be 1670 nM. In addition, in assay [3], the Inhibition was 21%.

Regarding `C[C@@H]1C[C@@](O)(CC(=O)O)c2ccc(F)cc2O1`, the half-maximal inhibitory concentration (IC50) in assay [2] is 5420 nM.

As for `C[C@@H]1C[C@@](O)(CC(=O)O)C2=C(C=CCC2(C)[N+](=O)[O-])O1` (stereo partly drawn), the midpoint of inhibition in assay [2], the IC50, lay at 1630 nM. Moreover, in assay [3], the Inhibition is on record as -31%.

In assay [2], `Cc1ccc2c(c1)[C@](O)(CC(=O)O)C[C@@H](C)O2` gave an IC50 of 11300 nM. Further, the Inhibition in assay [3] is reported as -16%.

The compound `C[C@@H]1C[C@@](O)(CC(=O)O)c2c(Cl)cc(Cl)cc2O1` gave an IC50 in assay [2] of 29400 nM.

As for `COc1ccc2c(c1)[C@](O)(CC(=O)O)C[C@@H](C)O2`, in assay [2], 281000 nM corresponded to half-maximal inhibition (IC50).

`C[C@@H]1C[C@@](O)(CC(=O)O)c2ccc(Cl)cc2O1` registered an IC50 in assay [2] of 3320 nM. For the same compound, in assay [3], the Inhibition came to 0%.

In the case of `Cc1cc2c(cc1[N+](=O)[O-])[C@](O)(CC(=O)O)C[C@@H](C)O2`, the 50% effect level in assay [1] (ED50) was put at a dose of 35 mg/kg. In assay [2], this compound returned an IC50 of 90 nM. Further, the Inhibition in assay [3] was found to be 39%.

Regarding `C[C@@H]1C[C@@](O)(CC(=O)O)c2c(Cl)ccc(Cl)c2O1`, the IC50 in assay [2] came to 13100 nM.

As to `CC(=O)c1ccc2c(c1)[C@](O)(CC(=O)O)C[C@@H](C)O2`, in assay [2], it took 650 nM to reach half-maximal inhibition (IC50). The Inhibition in assay [3] was 5%.

With `Cc1cc2c(cc1Cl)[C@](O)(CC(=O)O)C[C@@H](C)O2`, the 50% effect level in assay [1] (ED50) was put at a dose of 12.7 mg/kg. Further, in assay [2], 240 nM corresponded to half-maximal inhibition (IC50). Moreover, the Inhibition in assay [3] was determined as 72%.

Compound `O=C(O)C[C@@]1(O)c2cc(F)ccc2O[C@@H]2CCCC[C@@H]21` gave an IC50 in assay [2] of 11000 nM.

Consider `C[C@@H]1C[C@@](O)(CC(=O)O)c2c(ccc(Cl)c2Cl)O1`, for which the ED50 in assay [1] was 25 mg/kg. Besides, the midpoint of inhibition in assay [2], the IC50, lay at 1630 nM. The Inhibition in assay [3] is recorded as 50%.

`C[C@@H]1C[C@@](O)(CC(=O)O)c2cc(Cl)c(OCc3ccccc3)cc2O1`: the Inhibition in assay [4] is reported as 12%. In assay [1], this compound yielded an ED50 of 32 mg/kg. This compound also gave a 50% inhibitory concentration (IC50) in assay [2] of 60 nM.

For `C[C@H]1Oc2ccc(F)cc2[C@](O)(CC(=O)O)[C@H]1C`, the 50% effect level in assay [1] (ED50) was put at a dose of 47.6 mg/kg. In assay [2], this compound had an IC50 of 910 nM. Moreover, in assay [3], the Inhibition is listed as 29%.

Take `C[C@@H]1C[C@@](O)(CC(=O)O)c2cc(Cl)c3ccccc3c2O1`: in assay [1], the 50% effect level (ED50) was put at a dose of 29.1 mg/kg. Further, the IC50 in assay [2] turned out to be 400 nM. Further, the Inhibition in assay [3] is on record as 45%.

In turn, `C[C@@H]1C[C@@](O)(CC(=O)O)c2cccc(Cl)c2O1` gave an IC50 in assay [2] of 5700 nM.

In assay [2], `C[C@@H]1C[C@@](O)(CC(=O)O)c2c(ccc(F)c2Br)O1` returned an IC50 of 4500 nM.

For `C[C@@H]1C[C@@](O)(CC(=O)O)c2cc(Br)cc(Cl)c2O1`, in assay [2], the half-inhibitory concentration (IC50) was determined as 5160 nM.

On to `CC1(C)C[C@@](O)(CC(=O)O)c2cc([N+](=O)[O-])ccc2O1`, for which the ED50 in assay [1] is 37.2 mg/kg. In assay [2], this compound returned an IC50 of 400 nM. Also, in assay [3], the Inhibition was 37%.

In assay [1], `CC[C@@H]1C[C@@](O)(CC(=O)O)c2cc(F)ccc2O1` gave an ED50 of 50.6 mg/kg. The compound also returned an IC50 in assay [2] of 620 nM. Besides, the Inhibition in assay [3] is recorded as 27%.

`C[C@@H]1C[C@@](O)(CC(=O)O)c2ccc(Cl)c(Cl)c2O1` yielded an IC50 in assay [2] of 780 nM.

`CC1(C)C[C@@](O)(CC(=O)O)c2c(ccc(Cl)c2Cl)O1`: in assay [2], half-maximal inhibition (IC50) was put at 14800 nM.

The compound `C[C@@H]1C[C@@](O)(CC(=O)O)c2cc(S(C)(=O)=O)ccc2O1` showed an IC50 in assay [2] of 8220 nM.

On to `COc1cc2c(cc1Cl)[C@](O)(CC(=O)O)C[C@@H](C)O2`, for which the ED50 in assay [1] was 36.5 mg/kg. This compound displayed an IC50 in assay [2] of 190 nM. Also, the Inhibition in assay [3] came out at 53%.

For `CCc1cc2c(cc1Cl)[C@](O)(CC(=O)O)C[C@@H](C)O2`, the Inhibition in assay [4] was found to be 40%. In assay [1], this compound yielded a 50% effective dose (ED50) of 13.6 mg/kg. The compound further returned an IC50 in assay [2] of 100 nM.
